In ChEMBL document CHEMBL3351794, “Synthesis and biological evaluation of pentacyclic strychnos alkaloids as selective modulators of the ABCC10 (MRP7) efflux pump” (J Med Chem, 2014):
Activity calls are given as the source filed them. No cut-off for these calls is given here.

How the values were obtained:
[1] = biological target: T1, ATP-binding cassette sub-family C member 10 (Homo sapiens) (UniProt Q5T3U5); assay: Inhibition of ABCC10 (unknown origin) expressed in HEK293 cells assessed as reversal of paclitaxel resistance at 12.5 uM after 72 hrs by MTS/PMS assay; type: cell-based
T1 sequence (whole entry): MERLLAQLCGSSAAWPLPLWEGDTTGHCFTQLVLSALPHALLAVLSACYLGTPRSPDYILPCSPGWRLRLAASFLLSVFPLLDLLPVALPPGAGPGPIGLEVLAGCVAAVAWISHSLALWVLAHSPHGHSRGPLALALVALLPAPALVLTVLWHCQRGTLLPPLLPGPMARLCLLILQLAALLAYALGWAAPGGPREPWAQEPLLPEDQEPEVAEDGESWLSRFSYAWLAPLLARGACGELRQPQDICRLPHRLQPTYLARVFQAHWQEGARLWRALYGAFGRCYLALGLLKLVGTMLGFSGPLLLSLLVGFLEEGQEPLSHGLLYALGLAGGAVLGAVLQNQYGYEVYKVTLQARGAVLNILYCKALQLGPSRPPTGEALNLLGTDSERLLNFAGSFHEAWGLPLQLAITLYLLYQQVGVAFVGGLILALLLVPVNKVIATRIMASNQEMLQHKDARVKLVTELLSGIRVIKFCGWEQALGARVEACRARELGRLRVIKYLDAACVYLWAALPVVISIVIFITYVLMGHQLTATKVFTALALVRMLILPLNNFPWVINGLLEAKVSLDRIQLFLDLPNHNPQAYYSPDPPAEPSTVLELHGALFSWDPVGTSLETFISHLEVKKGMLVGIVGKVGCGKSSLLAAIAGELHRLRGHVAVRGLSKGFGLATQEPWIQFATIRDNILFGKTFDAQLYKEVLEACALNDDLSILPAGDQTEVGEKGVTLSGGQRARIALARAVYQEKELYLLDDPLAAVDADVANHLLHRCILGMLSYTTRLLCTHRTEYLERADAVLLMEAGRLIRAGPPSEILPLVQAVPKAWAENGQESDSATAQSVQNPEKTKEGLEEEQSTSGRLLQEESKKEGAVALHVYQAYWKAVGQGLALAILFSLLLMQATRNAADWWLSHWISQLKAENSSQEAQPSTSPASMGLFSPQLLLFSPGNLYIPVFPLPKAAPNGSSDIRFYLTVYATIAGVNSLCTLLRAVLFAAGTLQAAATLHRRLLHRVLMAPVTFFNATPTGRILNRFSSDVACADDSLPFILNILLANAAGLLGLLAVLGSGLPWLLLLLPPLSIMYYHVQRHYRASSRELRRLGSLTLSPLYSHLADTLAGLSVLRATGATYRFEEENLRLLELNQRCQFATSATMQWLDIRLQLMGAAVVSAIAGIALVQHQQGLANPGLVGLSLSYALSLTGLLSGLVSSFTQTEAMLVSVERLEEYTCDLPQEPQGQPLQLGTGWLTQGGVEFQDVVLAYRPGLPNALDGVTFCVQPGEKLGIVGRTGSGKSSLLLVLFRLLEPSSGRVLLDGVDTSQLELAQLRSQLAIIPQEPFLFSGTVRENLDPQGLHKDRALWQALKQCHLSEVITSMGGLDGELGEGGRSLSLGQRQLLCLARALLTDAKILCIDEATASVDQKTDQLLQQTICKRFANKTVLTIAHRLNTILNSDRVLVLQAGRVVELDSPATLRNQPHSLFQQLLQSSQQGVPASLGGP
Procedure, shortened: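 Cells used were HEK293-pcDNA3 vector control and the ABCC10 (MRP7) transfectants C17 and C18, seeded in triplicate at 5000 cells/well in DMEM with 10% FBS. Next day, paclitaxel was added at various concentrations, with or without modulator at 12.5 μM. Survival was read after 72 h of drug exposure by MTS/PMS colorimetric assay.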

[2] = biological target: ATP-dependent translocase ABCB1 (Homo sapiens, UniProt P08183); assay: Inhibition of P-gp (unknown origin) assessed as reduction in ATPase activity at 2.08 to 50 uM incubated over 20 mins by inorganic phosphate release assay
Procedure, shortened: (§1)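 P-gp ATPase assay run in the same way as the ABCC10 assay. Membrane protein (5−10 μg) was preincubated 5 min at 37 °C with test agent, buffer (Tris-HCl pH 7.5, KCl, azide, EGTA, ouabain, DTT) and MgCl2. The reaction was started with 5 mM ATP, run 20 min at 37 °C and quenched with SDS. Pi was measured colorimetrically.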

[3] = biological target: T1, ATP-binding cassette sub-family C member 10 (Homo sapiens); assay: Inhibition of ABCC10 (unknown origin) assessed as reduction in BeFx-sensitive ATPase activity at 50 uM incubated over 20 mins by inorganic phosphate release assay
Procedure, shortened: (§2)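 Membranes holding ABCC10 (5−10 μg protein) were preincubated for 5 min at 37 °C with test agent in 2× assay buffer (Tris-HCl pH 7.5, KCl, sodium azide, EGTA, ouabain, DTT) plus MgCl2. The reaction was started with 5 mM ATP and run 20 min at 37 °C, then stopped with 5% SDS. Released Pi was read colorimetrically (Lanzetta), and ABCC10 activity was taken as the BeFx-sensitive fraction.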

[4] = biological target: T1, ATP-binding cassette sub-family C member 10 (Homo sapiens); assay: Inhibition of ABCC10 (unknown origin) assessed as reduction in BeFx-sensitive ATPase activity incubated over 20 mins by inorganic phosphate release assay; procedure, shortened: as §2
[5] = biological target: T1, ATP-binding cassette sub-family C member 10 (Homo sapiens); assay: Inhibition of ABCC10 (unknown origin) assessed as reduction in BeFx-sensitive ATPase activity at 12.5 uM incubated over 20 mins by inorganic phosphate release assay; procedure, shortened: as §2
[6] = biological target: P-gp (ABCB1) ATPase activity (Homo sapiens, UniProt P08183); assay: Inhibition of P-gp (unknown origin) assessed as reduction in ATPase activity at 2.08 to 6.25 uM incubated over 20 mins by inorganic phosphate release assay; procedure, shortened: as §1
[7] = biological target: T1, ATP-binding cassette sub-family C member 10 (Homo sapiens); assay: Inhibition of ABCC10 (unknown origin) assessed as reduction in BeFx-sensitive ATPase activity at 2.08 to 50 uM incubated over 20 mins by inorganic phosphate release assay; procedure, shortened: as §2

ATP-dependent translocase ABCB1, sequence (P08183 whole entry): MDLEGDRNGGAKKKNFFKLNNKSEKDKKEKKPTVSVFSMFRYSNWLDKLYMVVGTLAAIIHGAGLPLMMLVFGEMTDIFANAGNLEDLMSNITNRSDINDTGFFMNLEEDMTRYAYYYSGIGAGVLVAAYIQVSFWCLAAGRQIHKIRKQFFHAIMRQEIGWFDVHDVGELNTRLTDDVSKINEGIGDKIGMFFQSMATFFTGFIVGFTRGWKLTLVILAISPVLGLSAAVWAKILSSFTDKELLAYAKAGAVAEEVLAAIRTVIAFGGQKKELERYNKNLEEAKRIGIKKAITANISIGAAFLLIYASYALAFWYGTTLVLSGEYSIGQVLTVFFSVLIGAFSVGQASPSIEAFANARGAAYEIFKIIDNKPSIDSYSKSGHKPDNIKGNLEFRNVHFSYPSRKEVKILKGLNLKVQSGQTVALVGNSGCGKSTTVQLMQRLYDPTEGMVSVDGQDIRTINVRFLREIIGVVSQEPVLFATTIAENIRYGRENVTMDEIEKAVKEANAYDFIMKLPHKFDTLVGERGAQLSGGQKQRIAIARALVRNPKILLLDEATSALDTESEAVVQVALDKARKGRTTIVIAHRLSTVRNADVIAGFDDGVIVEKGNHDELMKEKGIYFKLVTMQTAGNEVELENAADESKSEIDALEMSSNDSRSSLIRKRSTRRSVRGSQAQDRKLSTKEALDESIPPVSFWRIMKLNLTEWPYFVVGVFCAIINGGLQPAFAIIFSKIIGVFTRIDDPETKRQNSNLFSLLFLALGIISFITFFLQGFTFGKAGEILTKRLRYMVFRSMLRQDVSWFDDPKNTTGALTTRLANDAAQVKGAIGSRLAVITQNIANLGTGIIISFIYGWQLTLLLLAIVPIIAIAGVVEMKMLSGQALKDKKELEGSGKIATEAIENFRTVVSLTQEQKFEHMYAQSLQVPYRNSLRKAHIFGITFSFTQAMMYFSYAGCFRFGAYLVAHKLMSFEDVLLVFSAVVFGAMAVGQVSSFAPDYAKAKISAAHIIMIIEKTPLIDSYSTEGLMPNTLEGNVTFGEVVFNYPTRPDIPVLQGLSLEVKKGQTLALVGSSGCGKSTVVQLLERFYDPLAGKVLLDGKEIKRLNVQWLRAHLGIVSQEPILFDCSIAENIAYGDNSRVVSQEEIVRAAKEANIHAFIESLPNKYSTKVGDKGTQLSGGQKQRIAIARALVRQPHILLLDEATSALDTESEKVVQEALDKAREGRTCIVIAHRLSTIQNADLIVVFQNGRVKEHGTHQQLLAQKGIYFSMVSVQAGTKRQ
P-gp (ABCB1) ATPase activity, sequence (P08183 whole entry): as above

| SMILES | inhibition [7] | inhibition [1] [%] | inhibition (INH) [2] | other results |
| --- | --- | --- | --- | --- |
| COC(=O)C1=C2Nc3ccccc3[C@@]23CCN2C[C@H](C(C)=O)[C@@H]1C[C@H]23 [ALSTOLUCINE F] | – | 50 | Not Active | inhibition [3]: 40% |
| COc1ccc2cc1Oc1ccc(cc1)C[C@H]1c3c(cc4c(c3Oc3cc5c(cc3OC)CCN(C)[C@@H]5C2)OCO4)CCN1C | – | – | – | inhibition [4]: 20% |
| COC(=O)C1=C2Nc3ccccc3[C@@]23CCN2C[C@@H](C(C)=O)[C@@H]1C[C@H]23 [ALSTOLUCINE B] | – | 50 | Not Active | inhibition [5]: 40% |

The next lines start with results.

| inhibition [7] | SMILES | inhibition [1] [%] | inhibition (INH) [2] | other results |
| --- | --- | --- | --- | --- |
| inactive | COC(=O)C1=C2Nc3ccccc3[C@@]23CCN2C[C@H]([C@@H](C)O)[C@@H]1C[C@H]23 | – | – | inhibition at 20 min [6]: 35% |
| inactive | CCOC(=O)O[C@H](C)[C@H]1CN2CC[C@]34C(=C(C(=O)OC)[C@H]1C[C@H]23)Nc1ccccc14 [ALSTOLUCINE A] | – | Not Active | – |
